Measurements: ChEMBL document CHEMBL4689842, “EUbOPEN Chemogenomics Library wave 1” (2021)

Tested on: HEK-293T
Test: Multiplex assay against HEK293T;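 for Population Tubulin-Different-Phenotype (%): share of the cells with healthy nuclei that show this phenotype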
Format: toxicity, cell-based
Conditions: human
In short: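 Values for tubulin, mitochondrial-mass and membrane-permeability phenotypes are per cents of cells with healthy nuclei. These cells were identified by CellPathfinder machine-learning gating of live cells that had been stained at seeding with Hoechst33342, BioTracker Green Microtubule Cytoskeleton Dye, MitoTracker Red and Annexin V Alexa Fluor 680 and imaged on a CQ1 microscope at 37°C and 5% CO2 after compound addition. The gating first set Hoechst high-intensity objects apart from normal cells, then split normal cells into healthy, pyknosed or fragmented nuclei, and pyknosed cells into mitotic or apoptotic.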

[1] = 12 h, 1 µM, compound concentration 1 uM, replicate 1
[2] = 12 h, 1 µM, compound concentration 1 uM, replicate 2
[3] = 12 h, 10 µM, compound concentration 10 uM, replicate 1
[4] = 12 h, 10 µM, compound concentration 10 uM, replicate 2
[5] = 24 h, 1 µM, compound concentration 1 uM, replicate 1
[6] = 24 h, 1 µM, compound concentration 1 uM, replicate 2
[7] = 24 h, 10 µM, compound concentration 10 uM, replicate 1
[8] = 24 h, 10 µM, compound concentration 10 uM, replicate 2
[9] = 48 h, 1 µM, compound concentration 1 uM, replicate 1
[10] = 48 h, 1 µM, compound concentration 1 uM, replicate 2
[11] = 48 h, 10 µM, compound concentration 10 uM, replicate 1
[12] = 48 h, 10 µM, compound concentration 10 uM, replicate 2

CCn1c(=O)c(-c2ccc(-c3cncs3)cc2Cl)cc2cnc(Nc3ccc(N4CCN(C)CC4)cc3)nc21 was tested, and the “Population Apoptotic (%)” value [1] was 34%, the “Population Fragmented Nuclei (%)” value [1] was 7% and the “Population Healthy Nuclei (%)” value [1] was 46%. The “Population Hoechst High Intensity Objects (%)” value [1] was 14%, the “Population Membrane Permeable-Phenotype (%)” value [1] was 2% and the “Population Mitochondria Different-Phenotype (%)” value [1] was 79%. The “Population Mitotic Cells (%)” value [1] was 65%, the “Population Normal (%)” value [1] was 85% and the “Population Pyknosed Nuclei (%)” value [1] was 46%. For the same compound, the “Population Tubulin-Different-Phenotype (%)” value [1] was 55%, the “Total Cell Count” value [1] was 232 and the “Population Apoptotic (%)” value [2] was 10%. For the same compound, the “Population Fragmented Nuclei (%)” value [2] was 5%, the “Population Healthy Nuclei (%)” value [2] was 48% and the “Population Hoechst High Intensity Objects (%)” value [2] was 2%. For the same compound, the “Population Membrane Permeable-Phenotype (%)” value [2] was 9%, the “Population Mitochondria Different-Phenotype (%)” value [2] was 13% and the “Population Mitotic Cells (%)” value [2] was 89%. The “Population Normal (%)” value [2] was 97%, the “Population Pyknosed Nuclei (%)” value [2] was 45% and the “Population Tubulin-Different-Phenotype (%)” value [2] was 18%. For the same compound, the “Total Cell Count” value [2] was 288, the “Population Apoptotic (%)” value [3] was 52% and the “Population Fragmented Nuclei (%)” value [3] was 47%. The “Population Healthy Nuclei (%)” value [3] was 21%, the “Population Hoechst High Intensity Objects (%)” value [3] was 62% and the “Population Membrane Permeable-Phenotype (%)” value [3] was 5%. The “Population Mitochondria Different-Phenotype (%)” value [3] was 93%, the “Population Mitotic Cells (%)” value [3] was 47% and the “Population Normal (%)” value [3] was 37%. The “Population Pyknosed Nuclei (%)” value [3] was 30%, the “Population Tubulin-Different-Phenotype (%)” value [3] was 93% and the “Total Cell Count” value [3] was 1090. The “Population Apoptotic (%)” value [4] was 15%, the “Population Fragmented Nuclei (%)” value [4] was 7% and the “Population Healthy Nuclei (%)” value [4] was 55%. For the same compound, the “Population Hoechst High Intensity Objects (%)” value [4] was 4%, the “Population Membrane Permeable-Phenotype (%)” value [4] was 20% and the “Population Mitochondria Different-Phenotype (%)” value [4] was 16%. For the same compound, the “Population Mitotic Cells (%)” value [4] was 84%, the “Population Normal (%)” value [4] was 95% and the “Population Pyknosed Nuclei (%)” value [4] was 37%. For the same compound, the “Population Tubulin-Different-Phenotype (%)” value [4] was 38%, the “Total Cell Count” value [4] was 174 and the “Population Apoptotic (%)” value [5] was 57%. For the same compound, the “Population Fragmented Nuclei (%)” value [5] was 11%, the “Population Healthy Nuclei (%)” value [5] was 42% and the “Population Hoechst High Intensity Objects (%)” value [5] was 14%. The “Population Membrane Permeable-Phenotype (%)” value [5] was 2%, the “Population Mitochondria Different-Phenotype (%)” value [5] was 55% and the “Population Mitotic Cells (%)” value [5] was 42%. The “Population Normal (%)” value [5] was 85%, the “Population Pyknosed Nuclei (%)” value [5] was 45% and the “Population Tubulin-Different-Phenotype (%)” value [5] was 45%. For the same compound, the “Total Cell Count” value [5] was 233, the “Population Apoptotic (%)” value [6] was 12% and the “Population Fragmented Nuclei (%)” value [6] was 4%. The “Population Healthy Nuclei (%)” value [6] was 65%, the “Population Hoechst High Intensity Objects (%)” value [6] was 1% and the “Population Membrane Permeable-Phenotype (%)” value [6] was 8%. The “Population Mitochondria Different-Phenotype (%)” value [6] was 15%, the “Population Mitotic Cells (%)” value [6] was 87% and the “Population Normal (%)” value [6] was 98%. The “Population Pyknosed Nuclei (%)” value [6] was 29%, the “Population Tubulin-Different-Phenotype (%)” value [6] was 31% and the “Total Cell Count” value [6] was 358. For the same compound, the “Population Apoptotic (%)” value [7] was 59%, the “Population Fragmented Nuclei (%)” value [7] was 59% and the “Population Healthy Nuclei (%)” value [7] was 8%. For the same compound, the “Population Hoechst High Intensity Objects (%)” value [7] was 71%, the “Population Membrane Permeable-Phenotype (%)” value [7] was 0% and the “Population Mitochondria Different-Phenotype (%)” value [7] was 92%. The “Population Mitotic Cells (%)” value [7] was 40%, the “Population Normal (%)” value [7] was 28% and the “Population Pyknosed Nuclei (%)” value [7] was 31%. The “Population Tubulin-Different-Phenotype (%)” value [7] was 97%, the “Total Cell Count” value [7] was 1552 and the “Population Apoptotic (%)” value [8] was 30%. For the same compound, the “Population Fragmented Nuclei (%)” value [8] was 11%, the “Population Healthy Nuclei (%)” value [8] was 57% and the “Population Hoechst High Intensity Objects (%)” value [8] was 4%. For the same compound, the “Population Membrane Permeable-Phenotype (%)” value [8] was 15%, the “Population Mitochondria Different-Phenotype (%)” value [8] was 39% and the “Population Mitotic Cells (%)” value [8] was 69%. The “Population Normal (%)” value [8] was 95%, the “Population Tubulin-Different-Phenotype (%)” value [8] was 64% and the “Total Cell Count” value [8] was 177. For the same compound, the “Population Apoptotic (%)” value [9] was 50%, the “Population Fragmented Nuclei (%)” value [9] was 14% and the “Population Healthy Nuclei (%)” value [9] was 57%. The “Population Hoechst High Intensity Objects (%)” value [9] was 13%, the “Population Membrane Permeable-Phenotype (%)” value [9] was 3% and the “Population Mitochondria Different-Phenotype (%)” value [9] was 33%. For the same compound, the “Population Mitotic Cells (%)” value [9] was 49%, the “Population Normal (%)” value [9] was 86% and the “Population Pyknosed Nuclei (%)” value [9] was 28%. For the same compound, the “Population Tubulin-Different-Phenotype (%)” value [9] was 36%, the “Total Cell Count” value [9] was 308 and the “Population Apoptotic (%)” value [10] was 11%. For the same compound, the “Population Fragmented Nuclei (%)” value [10] was 6%, the “Population Healthy Nuclei (%)” value [10] was 80% and the “Population Hoechst High Intensity Objects (%)” value [10] was 3%. For the same compound, the “Population Membrane Permeable-Phenotype (%)” value [10] was 7%, the “Population Mitochondria Different-Phenotype (%)” value [10] was 4% and the “Population Mitotic Cells (%)” value [10] was 88%. For the same compound, the “Population Normal (%)” value [10] was 96%, the “Population Pyknosed Nuclei (%)” value [10] was 13% and the “Population Tubulin-Different-Phenotype (%)” value [10] was 29%. For the same compound, the “Total Cell Count” value [10] was 591, the “Population Apoptotic (%)” value [11] was 64% and the “Population Fragmented Nuclei (%)” value [11] was 72%. For the same compound, the “Population Healthy Nuclei (%)” value [11] was 6%, the “Population Hoechst High Intensity Objects (%)” value [11] was 74% and the “Population Membrane Permeable-Phenotype (%)” value [11] was 0%. The “Population Mitochondria Different-Phenotype (%)” value [11] was 84%, the “Population Mitotic Cells (%)” value [11] was 35% and the “Population Normal (%)” value [11] was 25%. For the same compound, the “Population Pyknosed Nuclei (%)” value [11] was 20%, the “Population Tubulin-Different-Phenotype (%)” value [11] was 75% and the “Total Cell Count” value [11] was 1798. For the same compound, the “Population Apoptotic (%)” value [12] was 36%, the “Population Fragmented Nuclei (%)” value [12] was 8% and the “Population Healthy Nuclei (%)” value [12] was 70%. The “Population Hoechst High Intensity Objects (%)” value [12] was 4%, the “Population Membrane Permeable-Phenotype (%)” value [12] was 9% and the “Population Mitochondria Different-Phenotype (%)” value [12] was 25%. For the same compound, the “Population Mitotic Cells (%)” value [12] was 63%, the “Population Normal (%)” value [12] was 95% and the “Population Tubulin-Different-Phenotype (%)” value [12] was 63%. The “Total Cell Count” value [12] was 238.
